Source: ChEMBL document CHEMBL4152346, “Sulfonamido-2-arylbenzoxazole GroEL/ES Inhibitors as Potent Antibacterials against Methicillin-Resistant Staphylococcus aureus (MRSA)” (J Med Chem, 2018)
Activity calls are given as the source filed them. How the calls were made is not given here.

Assays:
Klebsiella pneumoniae = assay: Antibacterial activity against Klebsiella pneumoniae ATCC 13883 after 6 to 8 hrs; assay type: functional, organism-based
Outline: (§1)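 Stagnant liquid-culture proliferation assay at 37°C in broth cation-adjusted with 25 mg/L Ca²⁺ and 12.5 mg/L Mg²⁺, with compounds stamped into the wells. […] OD600 turbidity was read at 6–8 h (K. pneumoniae, E. cloacae, P. aeruginosa) or 24 h (A. baumannii). EC50 came from non-linear regression, averaged in log form over replicates.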

Acinetobacter baumannii = assay: Antibacterial activity against Acinetobacter baumannii ATCC 19606 after 24 hrs; assay type: functional, organism-based; conditions: ATCC 19606 = CIP 70.34 = JCM 6841; outline: as §1
Pseudomonas aeruginosa = assay: Antibacterial activity against Pseudomonas aeruginosa ATCC 10145 after 6 to 8 hrs; assay type: functional, organism-based; outline: as §1
Enterobacter cloacae = assay: Antibacterial activity against Enterobacter cloacae subsp. cloacae ATCC 13047 after 6 to 8 hrs; assay type: functional, organism-based; outline: as §1
Staphylococcus aureus = assay: Antibacterial activity against multidrug resistant Staphylococcus aureus ATCC BAA-44 after 6 to 8 hrs; assay type: functional, organism-based
[1] = Cytotoxicity against human THLE3 cells after 48 hrs by Alamar blue assay; assay type: cell-based
Outline: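 THLE-3 cells, grown in BEBM with the BEGM kit and 10% FBS, were seeded at 1,500 cells/well and allowed 24 h at 37°C, 5% CO2. Compounds were then added at 100 µM to 46 nM final (3-fold steps, 0.1% DMSO) for 48 h. […] CC50 is the log-average of at least triplicate runs.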

HSP60/HSP10 = HSP60/HSP10 (Homo sapiens, UniProt P10809); assay: Inhibition of human N-terminal octa-His-tagged HSP60 expressed in Escherichia coli Rosetta(DE3) pLysS/human HSP10 expressed in Escherichia coli Rosetta(DE3) assessed as reduction in HSP60/HSP10-mediated denatured MDH refolding by measuring MDH enzyme activity using sodium mesoxalate as substrate after 40 to 60 mins by spectrometric analysis
HSP60/HSP10, sequence (P10809 whole entry): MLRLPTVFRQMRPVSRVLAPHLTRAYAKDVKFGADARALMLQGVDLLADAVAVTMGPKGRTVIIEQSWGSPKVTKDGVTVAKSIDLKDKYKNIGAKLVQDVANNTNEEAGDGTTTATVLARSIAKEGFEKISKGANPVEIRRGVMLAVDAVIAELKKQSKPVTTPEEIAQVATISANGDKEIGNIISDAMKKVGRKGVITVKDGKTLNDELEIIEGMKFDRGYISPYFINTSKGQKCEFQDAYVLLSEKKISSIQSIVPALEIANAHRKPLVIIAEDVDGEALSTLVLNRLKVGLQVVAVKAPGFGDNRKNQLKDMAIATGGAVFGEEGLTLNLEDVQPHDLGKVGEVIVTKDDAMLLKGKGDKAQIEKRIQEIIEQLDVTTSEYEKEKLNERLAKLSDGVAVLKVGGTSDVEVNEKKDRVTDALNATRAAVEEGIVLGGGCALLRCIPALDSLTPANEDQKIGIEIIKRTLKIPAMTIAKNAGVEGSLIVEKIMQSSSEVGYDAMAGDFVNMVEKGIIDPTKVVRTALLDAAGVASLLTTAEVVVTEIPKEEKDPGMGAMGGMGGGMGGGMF
HSP60/HSP10, sequence (P61604 whole entry, further chain): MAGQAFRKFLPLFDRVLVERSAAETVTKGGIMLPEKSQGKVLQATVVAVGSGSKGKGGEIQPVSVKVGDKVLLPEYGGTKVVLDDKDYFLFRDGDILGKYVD
Outline: (§2)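 Chaperonin-mediated refolding of denatured MDH, coupled to MDH enzymatic activity as the reporter. Human HSP60/10 (HSP60 without its 26-residue mitochondrial signal peptide) or E. coli GroEL/ES was used, with GroEL tetradecamer at 50 nM (700 nM subunits) during the refolding cycle. IC50s from replicate dose-response curves were averaged as logs after ROUT outlier removal.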

[2] = target: T1, Thiosulfate sulfurtransferase (Homo sapiens, UniProt Q16762); assay: Inhibition of refolded rhodanese (unknown origin) preincubated with Escherichia coli GroEL/GroES for 60 mins by measuring […] after 20 to 40 mins by spectrometric analysis
T1 sequence (Q16762 whole entry): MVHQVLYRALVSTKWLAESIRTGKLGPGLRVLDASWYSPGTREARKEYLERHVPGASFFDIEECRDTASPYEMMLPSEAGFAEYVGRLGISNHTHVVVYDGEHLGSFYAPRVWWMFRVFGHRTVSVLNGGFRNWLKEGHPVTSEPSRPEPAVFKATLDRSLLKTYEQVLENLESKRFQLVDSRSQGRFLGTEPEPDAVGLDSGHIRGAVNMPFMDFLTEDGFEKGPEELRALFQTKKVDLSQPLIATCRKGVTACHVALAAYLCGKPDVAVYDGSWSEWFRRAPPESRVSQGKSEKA

[3] = Inhibition of refolded MDH (unknown origin) preincubated with Escherichia coli GroEL/GroES for 45 mins using sodium mesoxalate as substrate by spectrometric analysis; design: species or system Homo sapiens; outline: as §2

Compound | Activity (Klebsiella pneumoniae) | Activity (Acinetobacter baumannii) | Activity (Pseudomonas aeruginosa) | Activity (Enterobacter cloacae) | EC50 (Staphylococcus aureus) | CC50 at 48 h [1] | IC50 (HSP60/HSP10) | IC50 [2] | IC50 [3]
O=S(=O)(Nc1ccc(-c2nc3cc(NS(=O)(=O)c4cccc5nonc45)ccc3o2)cc1)c1cccc2nonc12 | inactive | inactive | inactive | inactive |  |  |  |  | 
O=S(=O)(Nc1ccc(-c2nc3cc(NS(=O)(=O)c4ccc(F)cc4)ccc3o2)cc1)c1ccc(F)cc1 | inactive | inactive | inactive | inactive |  |  |  |  | 
CCCS(=O)(=O)Nc1ccc(-c2nc3cc(NS(=O)(=O)CCC)ccc3o2)cc1 | inactive | inactive | inactive | inactive |  |  |  |  | 
N#Cc1ccccc1S(=O)(=O)Nc1ccc(-c2nc3cc(NS(=O)(=O)c4ccccc4C#N)ccc3o2)cc1 | inactive | inactive | inactive | inactive |  |  |  |  | 
O=S(=O)(Nc1ccc(-c2nc3cc(NS(=O)(=O)c4ccccc4)ccc3o2)cc1)c1ccccc1 | inactive | inactive | inactive | inactive |  |  |  |  | 
COC(=O)c1ccccc1S(=O)(=O)Nc1ccc(-c2nc3cc(NS(=O)(=O)c4ccccc4C(=O)OC)ccc3o2)cc1 | inactive | inactive | inactive | inactive |  |  |  |  | 
Nc1ccccc1S(=O)(=O)Nc1ccc(-c2nc3cc(NS(=O)(=O)c4ccccc4N)ccc3o2)cc1 | inactive | inactive | inactive | inactive |  |  |  |  | 
CS(=O)(=O)Nc1ccc(-c2nc3cc(NS(C)(=O)=O)ccc3o2)cc1 | inactive | inactive | inactive | inactive |  |  |  |  | 
O=S(=O)(Nc1ccc2oc(-c3ccc(NS(=O)(=O)c4ccc(Cl)s4)cc3)nc2c1)c1ccc(Cl)c(C(F)(F)F)c1 |  |  |  |  | 2.2 µM | 27 µM | 2.4 µM | > 100 µM | 40 µM
O=S(=O)(Nc1ccc(-c2nc3cc(NS(=O)(=O)c4ccc5ccccc5c4)ccc3o2)cc1)c1ccc2ccccc2c1 | inactive | inactive | inactive | inactive |  |  |  |  | 
O=S(=O)(Nc1ccc(-c2nc3cc(NS(=O)(=O)c4cccc5ccccc45)ccc3o2)cc1)c1cccc2ccccc12 | inactive | inactive | inactive | inactive |  |  |  |  | 
O=S(=O)(Nc1ccc(-c2nc3cc(NS(=O)(=O)c4cccc(F)c4)ccc3o2)cc1)c1cccc(F)c1 | inactive | inactive | inactive | inactive |  |  |  |  | 
O=C(O)c1cccc(S(=O)(=O)Nc2ccc(-c3nc4cc(NS(=O)(=O)c5cccc(C(=O)O)c5)ccc4o3)cc2)c1 | inactive | inactive | inactive | inactive |  |  |  |  | 
O=S(=O)(Nc1ccc(-c2nc3cc(NS(=O)(=O)c4ccc(C(F)(F)F)cc4)ccc3o2)cc1)c1ccc(C(F)(F)F)cc1 | inactive | inactive | inactive | inactive |  |  |  |  | 
O=S(=O)(Nc1ccc(-c2nc3cc(NS(=O)(=O)c4ccc(Cl)cc4)ccc3o2)cc1)c1ccc(Cl)cc1 | inactive | inactive | inactive | inactive | 3.5 µM | 18 µM |  | > 100 µM | > 63 µM
O=S(=O)(Nc1ccc(-c2nc3cc(NS(=O)(=O)c4ccccc4C(F)(F)F)ccc3o2)cc1)c1ccccc1C(F)(F)F | inactive | inactive | inactive | inactive |  |  |  |  | 
O=S(=O)(Nc1ccc(-c2nc3cc(NS(=O)(=O)c4ccccc4Br)ccc3o2)cc1)c1ccccc1Br | inactive | inactive | inactive | inactive |  |  |  |  | 
Cc1ccc(S(=O)(=O)Nc2ccc(-c3nc4cc(NS(=O)(=O)c5ccc(C)cc5)ccc4o3)cc2)cc1 | inactive | inactive | inactive | inactive |  |  |  |  | 
